procasp3 activ: activates human procaspase-3. recombinant procaspase-3 D3A, Ac-DEVD-pNA absorbance 405 nm. 330,000 compounds, 0.11% hits. activation, % at 8.5 µM. AID 463141;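 active = activation above the mean of all tested compounds plus 3 SD, cut at about 21% in these data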;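 also: 0% = DMSO alone and 100% = DMSO wells spiked with extra 5 µM PC-3 D3A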
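Assay system: Procaspase-3 D3A mutant, all three cleavage aspartates alanine. Buffer or medium: Zinc-free HEPES saline buffer with Triton X-100. Times: 1 h compound preincubation, 2 h substrate hydrolysis at 25 °C. Measured by: 405 nm absorbance of p-nitroaniline, reads at 0 and 120 min. Read-out basis: percent activation relative to control range. Replicates: singlicate.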
proCasp7 act: counter-screen: procaspase-7 (human) activation; activation, % at 8.5 µM; 330,000 compounds, 0.093% hits; recombinant procaspase-7, Ac-DEVD-pNA absorbance 405 nm; D23A/D198A/D206A triple mutant, cannot self-cleave; scale: DMSO 0, 5 µM enzyme 100;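 active = percent activation above the screen-wide mean plus 3 SD, cut at about 25% in these data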
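Test system: Procaspase-7 triple mutant (PC-7 D3A). Also added: Ac-DEVD-pNA substrate, 400 µM as added. Schedule: 1 h enzyme–compound preincubation and 2 h substrate reaction, both 25 °C. Signal: p-Nitroaniline absorbance at 405 nm, read at 0 and 120 min. Control set: low DMSO alone, high DMSO plus 5 µM PC-7.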
Apaf-1 inh: human Apaf-1 inhibition | O14727 | reconstituted apoptosome caspase-3 activity, DEVD-Rh110 fluorescence | inhibition, % at 20 µM | 330,000 compounds, 0.71% hits; active = inhibition of at least 40% at 20 µM;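 also: plate controls were DMSO wells for no effect and DEVD-CHO caspase inhibitor wells for full effect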
Target sequence (O14727 whole entry, looked up): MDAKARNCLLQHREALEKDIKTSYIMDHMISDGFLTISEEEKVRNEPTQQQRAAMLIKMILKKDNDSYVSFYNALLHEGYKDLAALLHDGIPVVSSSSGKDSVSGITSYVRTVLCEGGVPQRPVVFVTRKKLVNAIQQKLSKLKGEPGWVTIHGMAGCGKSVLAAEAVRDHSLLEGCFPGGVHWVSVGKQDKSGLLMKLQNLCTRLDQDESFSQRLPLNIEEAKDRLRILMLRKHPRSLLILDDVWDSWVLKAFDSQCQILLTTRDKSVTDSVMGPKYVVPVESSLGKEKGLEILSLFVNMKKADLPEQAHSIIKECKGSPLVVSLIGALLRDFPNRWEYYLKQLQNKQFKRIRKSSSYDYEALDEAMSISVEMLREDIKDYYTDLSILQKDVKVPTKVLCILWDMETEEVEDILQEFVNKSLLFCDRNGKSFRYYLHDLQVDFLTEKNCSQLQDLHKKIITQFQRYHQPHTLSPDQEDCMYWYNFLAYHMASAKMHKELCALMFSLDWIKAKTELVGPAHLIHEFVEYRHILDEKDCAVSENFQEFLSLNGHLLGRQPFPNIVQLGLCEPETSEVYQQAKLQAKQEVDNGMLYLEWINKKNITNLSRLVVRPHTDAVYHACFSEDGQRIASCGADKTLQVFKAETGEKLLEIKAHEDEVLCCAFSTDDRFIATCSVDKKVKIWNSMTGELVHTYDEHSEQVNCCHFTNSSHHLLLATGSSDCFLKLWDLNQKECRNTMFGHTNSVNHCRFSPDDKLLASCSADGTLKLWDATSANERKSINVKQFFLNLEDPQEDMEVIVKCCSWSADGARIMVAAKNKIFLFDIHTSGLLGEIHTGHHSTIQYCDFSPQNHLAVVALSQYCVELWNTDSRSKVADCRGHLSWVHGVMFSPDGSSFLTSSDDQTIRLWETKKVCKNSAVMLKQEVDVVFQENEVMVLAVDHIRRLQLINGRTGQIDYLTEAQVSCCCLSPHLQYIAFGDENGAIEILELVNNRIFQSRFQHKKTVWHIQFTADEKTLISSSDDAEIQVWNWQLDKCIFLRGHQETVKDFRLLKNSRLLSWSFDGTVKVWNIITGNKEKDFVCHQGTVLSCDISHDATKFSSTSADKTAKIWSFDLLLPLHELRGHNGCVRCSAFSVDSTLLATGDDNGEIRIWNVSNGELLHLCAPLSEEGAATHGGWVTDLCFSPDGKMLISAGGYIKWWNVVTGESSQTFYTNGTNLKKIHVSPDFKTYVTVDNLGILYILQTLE
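Material: biochemical Apaf-1 apoptosome reconstitution. Medium: Hepes buffer, pH 7.5. Also added: cytochrome c activation, bis-DEVD rhodamine 110 substrate. Timing: 30 min compound preincubation, 50 min activation, room temperature. Measured by: rhodamine 110 fluorescence at Ex 480/Em 540 nm.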
GSTO1 inh: counter-screen for RBBP9 inhibitors: inhibitors of human GSTO1 | inhibition, % at 5.96 µM | 300,000 compounds, 1.1% hits | P78417 | recombinant GSTO1, activity-based probe fluorescence polarization;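 active = inhibition above the campaign mean inhibition plus 3 SD, cut at about 35% in these data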;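 also: 0% = GSTO1-1 with DMSO and 100% = wells lacking GSTO1-1 enzyme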
EBNA-1 inh: blocks EBNA-1 binding to DNA. inhibition, % at 14.8 µM. EBNA-1 DNA binding, fluorescence polarization. 300,000 compounds, 0.34% hits; in the data active = inhibition above about 28%
ZTA DNA inh: blocks Epstein-Barr virus ZTA, an EBNA-1 counter-screen; P03206; ZTA-DNA binding, fluorescence polarization; inhibition, % at 11 µM; 320,000 compounds, 0.15% hits; in the data active = inhibition above about 33%
GSTO1 confirm: GSTO1 (human) inhibition, confirmation; shares compounds with GSTO1 inh; recombinant GSTO1, probe fluorescence polarization; inhibition, % at 5.96 µM; 2,400 compounds, 54% hits; AID 2176;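 active = inhibition above the primary screen's cutoff, its mean inhibition plus 3 SD, cut at about 35% in these data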;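 also: loss of polarization as inhibitors block binding of rhodamine sulfonate ester activity probe; 0% = GSTO1 with DMSO and 100% = wells lacking GSTO1 enzyme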
ZTA inh confirm: confirmation of Epstein-Barr virus ZTA DNA binding inhibitors; inhibition, % at 11.1 µM; 320 compounds, 30% hits; shares compounds with ZTA DNA inh; Zta-ZRE DNA binding, fluorescence polarization; AID 2361;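 active = mean inhibition across triplicate runs above the hit threshold derived for the original primary screen, cut at about 33% in these data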;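 also: 0% = Zta with DMSO and 100% = wells lacking Zta protein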
EBNA-1 counter: blocks EBNA-1 DNA binding in ZTA counter-screen; shares compounds with ZTA DNA inh; fluorescence polarization; inhibition, % at 14.8 µM; 320 tested, under 10 active
proCasp7 act trip: activates human procaspase-7, counter-screen for procaspase-3 activators; recombinant procaspase-7, Ac-DEVD-pNA absorbance; asp23/198/206-to-Ala mutant, cannot self-cleave; 210 tested, under 10 active; activation, % at 8.5 µM; shares compounds with procasp3 activ;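 active = mean activation above a set limit taken from an earlier procaspase-7 screen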;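 also: 0% = DMSO wells and 100% = DMSO plus 5 µM procaspase-7 enzyme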
procasp3 conf: confirmation of human procaspase-3 activators | shares compounds with procasp3 activ | recombinant PC-3 D3A, Ac-DEVD-pNA absorbance 405 nm; 100% is higher-enzyme control | activation, % at 8.5 µM | 210 compounds, 10% hits | AID 488954;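 active = mean activation above a set limit carried over from the earlier primary screen, cut at about 22% in these data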
Apaf-1 inh conf: Apaf-1 inhibition, single-dose confirmed; shares compounds with Apaf-1 inh; reconstituted apoptosome, caspase-3 DEVD-Rh110 fluorescence; inhibition, % at 20 µM; 1,800 compounds, 25% hits;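 active = mean inhibition of at least 40% at 20 µM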;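 also: plate controls were DMSO wells for no effect and DEVD-CHO caspase inhibitor control wells for full effect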
Rh110 interf inh: counter-screen for Apaf-1 inhibitors: fluorescence interference; shares compounds with Apaf-1 inh; Rh110 fluorescence interference, quenched caspase reaction; activation (fluorescence interference), % at 20 µM; 1,800 tested, under 10 active; AID 504615;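 active = signal rise of 40% or more at 20 µM, treated as a fluorescence artifact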
Apaf1 inh interf: shows fluorescence interference in the Apaf-1 inhibitor assay format. 460 tested, under 10 active. fluorescence interference counterscreen, Apaf-1 assay format. AID 588538. shares compounds with Apaf-1 inh. IC50, µM
The depositor's hits bear a star; nt = no result given. The list is not random: actives were taken first. Their share in the collection is about 1.8%. Unless noted, no rule for the calls is given here.

SMILES	procasp3 activ	proCasp7 act	Apaf-1 inh	GSTO1 inh	EBNA-1 inh	ZTA DNA inh	GSTO1 confirm	Apaf-1 inh conf	Rh110 interf inh	others
O=[N+]([O-])c1ccc(N2CCCC2)c2ccncc12	1	-7	34	10	-7	-7	nt	nt	nt
O=C(NC1CCCCC1)Oc1cc2oc(=O)sc2cc1Cl	-31	-42	10	55*	1	8	13	nt	nt
CCCCn1c(N)c(C(=O)NCc2cccs2)c2nc3ccccc3nc21	46*	-5	85*	61*	8	0	82*	24	9	proCasp7 act trip=-20;procasp3 conf=-14
O=[N+]([O-])c1ccc(-[n+]2c(-c3ccccc3)cc(-c3ccccc3)cc2-c2ccccc2)cc1	1	4	3	-1	3	-9	nt	nt	nt
CCCCCn1c(N)c(C(=O)NCc2cccs2)c2nc3ccccc3nc21	18	-34	70*	60*	6	-13	5	41*	8	Apaf1 inh interf=>100
CCCCn1c(NC(=O)c2ccco2)c(C(=O)OCC)c2nc3ccccc3nc21	-20	-20	83*	87*	-9	-7	87*	80*	1	Apaf1 inh interf=>100
Cc1ccsc1C(=O)C1CCCN(Cc2c(C)nn(C(C)C)c2C)C1 (stereo not drawn)	6	3	5	-2	-12	-3	nt	nt	nt
CC(C)CCn1c(N)c(C(=O)OCC2CCCO2)c2nc3ccccc3nc21 (stereo not drawn)	-6	-22	41*	88*	-2	7	6	18	0
CCCOC(=O)c1c(N)n(Cc2cccs2)c2nc3ccccc3nc12	48*	6	29	42*	-4	6	-2	nt	nt	proCasp7 act trip=-20;procasp3 conf=-13
COC(=O)c1nc(-c2ccc3c(n2)C(=O)C(N)=C(OC)C3=O)c(N)c(-c2ccc(OC)c(OC)c2O)c1C	-4	3	89*	79*	1	6	88*	100*	3	Apaf1 inh interf=>100
CC(C)N(Cc1ccco1)/N=C/c1c(O)n(Cc2ccccc2)c(=O)[nH]c1=O	11	-4	8	5	1	-3	nt	nt	nt
CCN(CC)c1ccc(N=Cc2c(O)n(-c3ccccc3)c(=O)[nH]c2=O)cc1	-15	-24	-10	42*	10	38*	8	nt	nt	ZTA inh confirm=1;EBNA-1 counter=-4
COc1ccc2c(c1)CC1(CN2C)C(=O)NC(=O)N(CCc2ccccc2)C1=O (stereo not drawn)	-16	-4	18	25	12	-8	nt	nt	nt
CC(C)c1ccc(NC(=O)CCNC(=O)N2C[C@H]3C[C@@H](C2)c2cccc(=O)n2C3)cc1	14	-12	-7	-4	-4	6	nt	nt	nt
O=C(c1ccc2nc(-c3ccco3)c(-c3ccco3)nc2c1)N1CCC2(CC1)OCCO2	-7	-22	56*	90*	7	21	16	32	2
CCCCCCC(=O)c1c(O)n(-c2ccc(OC)cc2)c(=O)[nH]c1=O (tested in a mixture with another compound)	-9	-11	-4	3	-5	9	nt	nt	nt
CCCCOCCCn1c(N)c(C(=O)OCCOC)c2nc3ccccc3nc21	0	-4	66*	38*	-9	8	35*	2	12
COC(=O)C1=C(c2ccc(C(C)=O)cc2)C[C@@H]2CC[C@H]1N2C(=O)NCc1ccco1	-1	3	3	nt	nt	4	nt	nt	nt
CC(C)(C)NC(=O)C1CC2CCCCC2CN1 (stereo not drawn)	-4	3	0	3	6	7	nt	nt	nt
COC(=O)C1=C(c2ccc(C(C)=O)cc2)C[C@@H]2CC[C@H]1N2C(=O)NC1CC1	9	-1	-3	nt	nt	8	nt	nt	nt
Nc1c(C(=O)NCCCc2ccccc2)c2nc3ccccc3nc2n1Cc1cccs1	-11	-19	84*	58*	12	-14	-1	35	10
CC(C)OC(=O)c1c(N)n(CC2CCCO2)c2nc3ccccc3nc12 (stereo not drawn)	-7	-5	81*	45*	-2	9	5	11	5
CC(=O)c1ccc2c(c1)C1C(Cl)C(Sc3ccccc3[N+](=O)[O-])CC1C(C(=O)O)N2 (stereo not drawn)	-15	-12	nt	5	-16	-9	nt	nt	nt
CCOc1ccccc1-n1c(O)c(C=Nc2ccc(N(CC)CC)cc2)c(=O)[nH]c1=O	-6	-22	25	54*	0	37*	5	nt	nt	ZTA inh confirm=5;EBNA-1 counter=0
Nc1c(C(=O)NCc2ccco2)c2nc3ccccc3nc2n1Cc1ccc(F)cc1	0	-7	89*	71*	-8	-29	2	25	12
COCCCn1c(N)c(C(=O)NCCC(C)C)c2nc3ccccc3nc21	32*	12	91*	39*	-3	13	64*	52*	6	proCasp7 act trip=-21;procasp3 conf=-14;Apaf1 inh interf=>100
Nc1cc2nc3ccccc3nc2cc1N	-3	-21	62*	56*	5	-12	41*	51*	-9	Apaf1 inh interf=>100
COc1ccc(CC2c3cc(OC)c(OC)cc3CCN2C)cc1O (stereo not drawn)	-6	-15	-2	9	6	3	nt	nt	nt
O=[N+]([O-])/C=C1/NCCN1Cc1ccc(Cl)nc1	8	10	-18	3	3	13	nt	nt	nt
O=C(c1ccc(Cl)cc1)C1CCCN(Cc2ccc3nonc3c2)C1 (stereo not drawn)	7	-5	8	9	-12	-11	nt	nt	nt

Screening data (PubChem BioAssay)
